Measured values from ChEMBL document CHEMBL1255451, “Genetic basis of multidrug resistance in Acinetobacter clinical isolates in Taiwan” (2010).
≈ marks a conversion by molar mass, not a printed value. Calls of active or inactive are those of the source. The calls are words filed in the database; no cut-off is given here.

What was measured:
Assay type in all cases: functional
[1] = test system: Acinetobacter baumannii; test: Antimicrobial activity against Acinetobacter baumannii ATCC 15151 harboring ISAba1-blaOXA-23 gene by Etest
[2] = test system: Acinetobacter baumannii; test: Antimicrobial activity against Acinetobacter baumannii ATCC 15151 harboring ISAba1-blaOXA-66 gene by Etest
[3] = test system: Acinetobacter baumannii; test: Antimicrobial activity against Acinetobacter baumannii 6AB11 harboring ISAba1-blaOXA-66 gene by Etest
[4] = test system: Acinetobacter baumannii; test: Antimicrobial activity against Acinetobacter baumannii 6AB15 harboring ISAba1-blaOXA-23 and blaOXA-66 gene by Etest
[5] = test system: Acinetobacter baumannii; test: Antimicrobial activity against Acinetobacter baumannii ATCC 15151 by Etest
[6] = test system: Acinetobacter baumannii; test: Antimicrobial activity against Acinetobacter baumannii ATCC 15151 harboring plasmid AT801 by Etest
[7] = test system: Acinetobacter sp.; test: Antimicrobial activity against Acinetobacter sp. harboring aacA4 gene assessed as percent resistant isolates
How it was run: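 Isolates: 75 nonduplicated Acinetobacter clinical isolates collected at one Taipei hospital in 2006 and identified with API 20NE. Susceptibility was tested on the Vitek 2 automated system using the AST-GN09 Gram-negative card.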

Compound	Activity [1]	Activity [2]	MIC [3] [µg/mL]	MIC [4] [µg/mL]	MIC [5] [µg/mL]	MIC [6] [µg/mL]	MIC [1] [µg/mL]	MIC [2] [µg/mL]	Activity [7] [%]
C[C@H]1COc2c(N3CCN(C)CC3)c(F)cc3c(=O)c(C(=O)O)cn1c23	Active	Active	–	–	–	–	–	–	–
NCC[C@H](O)C(=O)N[C@@H]1C[C@H](N)[C@@H](O[C@H]2O[C@H](CN)[C@@H](O)[C@H](O)[C@H]2O)[C@H](O)[C@H]1O[C@H]1O[C@H](CO)[C@@H](O)[C@H](N)[C@H]1O	Active	Active	–	–	–	–	–	–	–
O=C(O)c1cn(C2CC2)c2cc(N3CCNCC3)c(F)cc2c1=O	Active	Active	–	–	–	–	–	–	–
CC1(C)S[C@@H]2[C@H](NC(=O)[C@H](N)c3ccccc3)C(=O)N2[C@H]1C(=O)O [AMPICILLIN]	–	–	≥ 32	≥ 32	16 (≈ 45.8 µM)	32 (≈ 91.6 µM)	≥ 32	≥ 32	–
CO/N=C(\C(=O)N[C@@H]1C(=O)N2C(C(=O)[O-])=C(C[N+]3(C)CCCC3)CS[C@H]12)c1csc(N)n1 [CEFEPIME]	–	–	≥ 64	≥ 64	4 (≈ 8.32 µM)	4 (≈ 8.32 µM)	≥ 64	4 (≈ 8.32 µM)	–
CC(C)(O/N=C(\C(=O)N[C@@H]1C(=O)N2C(C(=O)[O-])=C(C[n+]3ccccc3)CS[C@H]12)c1csc(N)n1)C(=O)O [CEFTAZIDIME]	–	–	≥ 64	≥ 64	4 (≈ 7.32 µM)	4 (≈ 7.32 µM)	8 (≈ 14.6 µM)	4 (≈ 7.32 µM)	–
C[C@@H](O)[C@H]1C(=O)N2C(C(=O)O)=C(SCCNC=N)C[C@H]12 [IMIPENEM ANHYDROUS]	–	–	≥ 32	≥ 32	0.25 (≈ 0.835 µM)	0.25 (≈ 0.835 µM)	≥ 16	≥ 32	–
C[C@@H](O)[C@H]1C(=O)N2C(C(=O)O)=C(S[C@@H]3CN[C@H](C(=O)N(C)C)C3)[C@H](C)[C@H]12 [MEROPENEM]	–	–	16 (≈ 41.7 µM)	≥ 16	0.25 (≈ 0.652 µM)	0.25 (≈ 0.652 µM)	≥ 16	≥ 16	–
CCN1CCN(C(=O)N[C@@H](C(=O)N[C@@H]2C(=O)N3[C@@H]2SC(C)(C)[C@@H]3C(=O)O)c2ccccc2)C(=O)C1=O [PIPERACILLIN]	–	–	≥ 128	≥ 128	16 (≈ 30.9 µM)	≥ 128	≥ 128	≥ 128	–
NC[C@H]1O[C@H](O[C@H]2[C@H](O)[C@@H](O[C@H]3O[C@H](CO)[C@@H](O)[C@H](N)[C@H]3O)[C@H](N)C[C@@H]2N)[C@H](N)C[C@@H]1O [TOBRAMYCIN]	Active	Active	–	–	–	–	–	–	66
GENTAMICIN	Active	Active	–	–	–	–	–	–	66
